Experimental data from ChEMBL document CHEMBL1629439, “High-throughput identification of antibacterials against methicillin-resistant Staphylococcus aureus (MRSA) and the transglycosylase” (Bioorg Med Chem, 2010).
Converted amounts (≈) assume the structure as drawn.

Experiments:
[1] = system: Serratia marcescens; experiment: Antimicrobial activity against Serratia marcescens ATCC 14756 after 18 to 24 hrs by alamar blue assay; type: functional; conditions: Serratia marcescens, ATCC 14756; read-out: MIC
Summary of the method: (§1)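 Broth microdilution per NCCLS in Mueller-Hinton broth, 8-point twofold dilutions, 384-well format. Exponential-phase cells at 5 × 10^5 cells/ml incubated with compound 18–24 h at 37 °C, then 20% Alamar blue added and fluorescence read. MIC90 taken as the lowest concentration preventing at least 90% bacterial growth.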

[2] = system: Stenotrophomonas maltophilia; experiment: Antimicrobial activity against Stenotrophomonas maltophilia ATCC 13637 after 18 to 24 hrs by alamar blue assay; type: functional; conditions: Stenotrophomonas maltophilia, ATCC 13637; read-out: MIC; summary of the method: as §1
[3] = system: Acinetobacter baumannii; experiment: Antimicrobial activity against Acinetobacter baumannii ATCC 49139 after 18 to 24 hrs by alamar blue assay; type: functional; conditions: Acinetobacter baumannii, ATCC 49139; read-out: MIC; summary of the method: as §1
[4] = Inhibition of transglycosylase assessed as inhibition of NBD- labelled lipid II polymerization
Summary of the method: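 100 µM NBD-labelled lipid II incubated 30 min with full-length PBP (EC, SA or Mtb) and 10 ng/µl N-acetylmuramidase in 50 mM Tris-HCl pH 8.0, 10 mM MgCl2, 0.1% Triton X-100, 10% DMSO, 15% MeOH. Supernatant run on anion-exchange HPLC with 20 mM–0.5 M ammonium acetate gradient. Inhibition calculated from substrate peak-area percentage. IC50 determined. S. aureus strains share one SA enzyme.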

[5] = system: Staphylococcus aureus; experiment: Antimicrobial activity against methicillin-resistant Staphylococcus aureus isolate NTUH4722 after 18 to 24 hrs by alamar blue assay; type: functional
Summary of the method: (§2)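 Broth microdilution per NCCLS standard, Mueller-Hinton broth, 8-point twofold dilutions; exponentially growing cells at 5 10^5 cells/ml with compound, 18–24 h at 37 C; 20% Alamar blue added, fluorescence read; MIC90 taken as lowest concentration preventing at least 90% growth.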

[6] = system: Bacillus subtilis; experiment: Antimicrobial activity against Bacillus subtilis ATCC 23857 after 18 to 24 hrs by alamar blue assay; type: functional; summary of the method: as §1
[7] = system: Staphylococcus aureus; experiment: Antimicrobial activity against Staphylococcus aureus ATCC 29213 after 18 to 24 hrs by alamar blue assay
[8] = system: Mycolicibacterium smegmatis; experiment: Antimicrobial activity against Mycobacterium smegmatis BCRC 11565 after 18 to 24 hrs by alamar blue assay; type: functional; conditions: Mycolicibacterium smegmatis, BCRC 11565; read-out: MIC; summary of the method: as §1
[9] = system: Pseudomonas aeruginosa; experiment: Antimicrobial activity against Pseudomonas aeruginosa ATCC 25619 after 18 to 24 hrs by alamar blue assay; type: functional; conditions: Pseudomonas aeruginosa, ATCC 25619; read-out: MIC; summary of the method: as §1
[10] = system: Escherichia coli; experiment: Antimicrobial activity against Escherichia coli ATCC […] after 18 to 24 hrs by alamar blue assay; type: functional; conditions: Escherichia coli; read-out: MIC; summary of the method: as §1
[11] = system: Staphylococcus aureus; experiment: Antimicrobial activity against methicillin-resistant Staphylococcus aureus ATCC 33592 after 18 to 24 hrs by alamar blue assay; type: functional; conditions: Staphylococcus aureus, ATCC 33592; read-out: MIC; summary of the method: as §2
[12] = system: Staphylococcus aureus; experiment: Antimicrobial activity against oxacillin- and methicillin-resistant Staphylococcus aureus isolate Sa-OXA-R2 after 18 to 24 hrs by alamar blue assay; type: functional; summary of the method: as §2

SMILES | MIC [1] [µg/mL] | MIC [2] [µg/mL] | MIC [3] [µg/mL] | IC90 [4] [µM] | MIC [5] [µg/mL] | MIC [6] [µg/mL] | MIC [7] [µg/mL] | MIC [8] [µg/mL] | MIC [9] [µg/mL] | MIC [10] [µg/mL] | MIC [11] [µg/mL] | MIC [12] [µg/mL]
O=C(Nc1ccc(S(=O)(=O)c2nc3ccccc3s2)c(Cl)c1)c1cc(Cl)cc(Cl)c1O | 16 (≈ 31.1 µM) | 16 (≈ 31.1 µM) | 16 (≈ 31.1 µM) | 100 | ≤ 0.03 | < 0.03 | 8 (≈ 15.6 µM) | 0.5 (≈ 0.973 µM) | 16 (≈ 31.1 µM) | 8 (≈ 15.6 µM) | 4 (≈ 7.78 µM) | ≤ 0.03
Cc1ccc(C(=O)c2cc(NC(=O)c3cc(I)cc(I)c3O)ccc2Cl)cc1 | 16 (≈ 25.9 µM) | 16 (≈ 25.9 µM) | 16 (≈ 25.9 µM) | 100 | ≤ 0.03 | < 0.03 | 4 (≈ 6.48 µM) | 0.5 (≈ 0.81 µM) | 16 (≈ 25.9 µM) | 8 (≈ 13 µM) | 4 (≈ 6.48 µM) | ≤ 0.03
COC(=O)c1ccccc1NC(=O)c1ccc([N+](=O)[O-])o1 | 32 (≈ 110 µM) | 32 (≈ 110 µM) | 12 (≈ 41.3 µM) |  | 4 (≈ 13.8 µM) | 0.06 (≈ 0.207 µM) | 8 (≈ 27.6 µM) | 0.5 (≈ 1.72 µM) | 128 (≈ 441 µM) | 256 (≈ 882 µM) | 0.5 (≈ 1.72 µM) | 2 (≈ 6.89 µM)
CCC(NC(=O)Cc1c(C)c2cc3c(-c4ccc(Cl)cc4)coc3c(C)c2oc1=O)C(=O)O (stereo not drawn) | > 256 | > 256 | > 256 |  | 2.5 (≈ 5.34 µM) | > 64 | 2.5 (≈ 5.34 µM) | 1 (≈ 2.14 µM) | > 256 | > 256 | 5 (≈ 10.7 µM) | 2.5 (≈ 5.34 µM)
O=C(Nc1cccc(C2=Nc3ccccc3C2)c1)c1ccc([N+](=O)[O-])o1 | 32 (≈ 92.1 µM) | 32 (≈ 92.1 µM) | 12 (≈ 34.5 µM) |  | 0.5 (≈ 1.44 µM) | 0.06 (≈ 0.173 µM) | 0.5 (≈ 1.44 µM) | 0.5 (≈ 1.44 µM) | 128 (≈ 369 µM) | 256 (≈ 737 µM) | 0.25 (≈ 0.72 µM) | 0.5 (≈ 1.44 µM)
NC(=O)c1ccsc1NC(=O)c1ccc([N+](=O)[O-])o1 | 32 (≈ 114 µM) | 32 (≈ 114 µM) | 12 (≈ 42.7 µM) |  | 0.25 (≈ 0.889 µM) | 0.06 (≈ 0.213 µM) | 2 (≈ 7.11 µM) | 0.5 (≈ 1.78 µM) | 128 (≈ 455 µM) | 256 (≈ 910 µM) | 0.25 (≈ 0.889 µM) | 0.25 (≈ 0.889 µM)
Cc1ccc(C)c(NS(=O)(=O)c2ccc3c(c2)NCC(C)C(=O)S3)c1 (stereo not drawn) | > 256 | > 256 | > 256 |  | 32 (≈ 85 µM) | < 0.03 | 2 (≈ 5.31 µM) | > 64 | > 256 | > 256 | 16 (≈ 42.5 µM) | > 64
O=C(Nc1ccc2oc(-c3ccncc3)nc2c1)c1ccc([N+](=O)[O-])o1 | 32 (≈ 91.4 µM) | 32 (≈ 91.4 µM) | 12 (≈ 34.3 µM) |  | 2 (≈ 5.71 µM) | 0.06 (≈ 0.171 µM) | 2 (≈ 5.71 µM) | 0.5 (≈ 1.43 µM) | 128 (≈ 365 µM) | 256 (≈ 731 µM) | 4 (≈ 11.4 µM) | > 4
Cc1ccc(N2C(=O)c3ccc([N+](=O)[O-])c4c([N+](=O)[O-])ccc(c34)C2=O)cc1 | > 256 | > 256 | > 256 |  | 2.5 (≈ 6.63 µM) | 4 (≈ 10.6 µM) | 5 (≈ 13.3 µM) | 4 (≈ 10.6 µM) | > 256 | > 256 | 2.5 (≈ 6.63 µM) | 2.5 (≈ 6.63 µM)
O=C(Nc1cc(Cl)c(Cl)c(Cl)c1)c1cc(Br)cc(Br)c1O | 16 (≈ 33.7 µM) | 16 (≈ 33.7 µM) | 16 (≈ 33.7 µM) |  | ≤ 0.03 | < 0.03 | ≤ 0.03 | 0.5 (≈ 1.05 µM) | 16 (≈ 33.7 µM) | 8 (≈ 16.9 µM) | 0.06 (≈ 0.126 µM) | ≤ 0.03
Cc1c(CC(=O)NCC(=O)O)c(=O)oc2c(C)c3occ(-c4ccc(Cl)cc4)c3cc12 | > 256 | > 256 | > 256 |  | 1.25 (≈ 2.84 µM) | > 64 | 1.25 (≈ 2.84 µM) | 1 (≈ 2.27 µM) | > 256 | > 256 | 1.25 (≈ 2.84 µM) | 1.25 (≈ 2.84 µM)
O=C(Nc1nnc(-c2ccc(Br)cc2)o1)c1cccc(F)c1 | > 256 | > 256 | > 256 |  | 0.5 (≈ 1.38 µM) | 0.5 (≈ 1.38 µM) | 2 (≈ 5.52 µM) | 0.5 (≈ 1.38 µM) | > 256 | > 256 | 0.5 (≈ 1.38 µM) | 0.5 (≈ 1.38 µM)
Cc1c(CC(=O)NCCC(=O)O)c(=O)oc2c(C)c3occ(-c4ccc(Cl)cc4)c3cc12 | > 256 | > 256 | > 256 |  | 2.5 (≈ 5.51 µM) | > 64 | 2.5 (≈ 5.51 µM) | 1 (≈ 2.2 µM) | > 256 | > 256 | 1.25 (≈ 2.75 µM) | 2.5 (≈ 5.51 µM)
CSC[C@H](NC(=O)Cc1c(C)c2cc3c(-c4ccc(Cl)cc4)coc3c(C)c2oc1=O)C(=O)O | > 256 | > 256 | > 256 |  | 2.5 (≈ 5 µM) | > 64 | 2.5 (≈ 5 µM) | 1 (≈ 2 µM) | > 256 | > 256 | 1.25 (≈ 2.5 µM) | 2.5 (≈ 5 µM)
CCc1ccccc1NS(=O)(=O)c1ccc2c(c1)NC(=O)C(C)S2 (stereo not drawn) | > 256 | > 256 | > 256 |  | 32 (≈ 88.3 µM) | < 0.03 | 0.5 (≈ 1.38 µM) | > 64 | > 256 | > 256 | 1 (≈ 2.76 µM) | 1 (≈ 2.76 µM)
O=C(Nc1nnc(-c2ccc(Cl)cc2)o1)c1ccc(C(F)(F)F)cc1 | > 256 | > 256 | > 256 |  | 1.5 (≈ 4.08 µM) | 0.5 (≈ 1.36 µM) | 3 (≈ 8.16 µM) | 0.5 (≈ 1.36 µM) | > 256 | > 256 | 1.5 (≈ 4.08 µM) | 1.5 (≈ 4.08 µM)
Cc1c(CC(=O)N[C@@H](C)C(=O)O)c(=O)oc2c(C)c3occ(-c4ccc(Cl)cc4)c3cc12 | > 256 | > 256 | > 256 |  | 0.3 (≈ 0.661 µM) | > 64 | 0.3 (≈ 0.661 µM) | 1 (≈ 2.2 µM) | > 256 | > 256 | 1.25 (≈ 2.75 µM) | 1.25 (≈ 2.75 µM)
Cc1c(CC(=O)N2CCC[C@H]2C(=O)O)c(=O)oc2c(C)c3occ(-c4ccc(Cl)cc4)c3cc12 | > 256 | > 256 | > 256 |  | 0.3 (≈ 0.625 µM) | > 64 | 0.3 (≈ 0.625 µM) | 1 (≈ 2.08 µM) | > 256 | > 256 | 0.3 (≈ 0.625 µM) | 0.6 (≈ 1.25 µM)
COC(=O)c1c(NC(=O)c2ccc([N+](=O)[O-])o2)sc2c1CC(C)(C)NC2(C)C | 32 (≈ 78.5 µM) | 32 (≈ 78.5 µM) | 12 (≈ 29.5 µM) |  | 4 (≈ 9.82 µM) | 0.06 (≈ 0.147 µM) | 2 (≈ 4.91 µM) | 0.5 (≈ 1.23 µM) | 128 (≈ 314 µM) | 256 (≈ 628 µM) | 2 (≈ 4.91 µM) | 2 (≈ 4.91 µM)
NC(=O)c1oc2ccccc2c1NC(=O)c1ccc([N+](=O)[O-])o1 | 32 (≈ 102 µM) | 32 (≈ 102 µM) | 12 (≈ 38.1 µM) |  | 0.5 (≈ 1.59 µM) | 0.06 (≈ 0.19 µM) | 2 (≈ 6.34 µM) | 0.5 (≈ 1.59 µM) | 128 (≈ 406 µM) | 256 (≈ 812 µM) | 0.5 (≈ 1.59 µM) | 2 (≈ 6.34 µM)
CCCC(NC(=O)Cc1c(C)c2cc3c(-c4ccc(Cl)cc4)coc3c(C)c2oc1=O)C(=O)O (stereo not drawn) | > 256 | > 256 | > 256 |  | 2.5 (≈ 5.19 µM) | > 64 | 1.25 (≈ 2.59 µM) | 1 (≈ 2.07 µM) | > 256 | > 256 | 2.5 (≈ 5.19 µM) | 1.25 (≈ 2.59 µM)
